These results are taken from publication PMC7524064 (ESC Heart Failure, 2020).

For one data set, the system named is human atrial trabeculae. Put plainly: Contractility of human atrial trabeculae. The essentials: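 Right atrial appendage trabeculae came from patients undergoing aorto-coronary bypass and were held isometric. After about 30 min equilibration they were stretched to maximal steady-state twitch force and paced at 1 Hz. Test compound (1, 3, 10 μM) or KN93 (5 μM) was washed in for 20 min. Post-rest pauses were 10, 30 and 120 s. Developed and diastolic tension were normalized to each patient's vehicle control.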

Data set [1] deals with human atrial cardiomyocytes. Put plainly: Ca sparks and SR Ca leak, confocal line scans. The data set is classed as cell-based. To be noted: AIP (2 μM). The essentials:
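Myocytes on laminin-coated chambers were loaded 15 min with 10 μmol/L Fluo-4 AM plus 0.02% (w/v) pluronic acid. They were superfused with normal Tyrode solution and imaged by laser-scanning confocal line scans at room temperature. Treatments were test compound at 1, 3 or 10 μM, or myristoylated AIP at 2 μM.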

The test system of data set [2] is human atrial cardiomyocytes. Put plainly: Action potentials in human atrial cardiomyocytes. The data set is classed as cell-based. To be noted: RA608 1, 3, 10 μM; AIP. The essentials:
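Ruptured-patch whole-cell current clamp at room temperature on isolated human atrial cardiomyocytes from seven patients. Action potentials were recorded with vehicle, test compound at 1, 3 or 10 μM, or myristoylated AIP.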

Data set [3] has as its system murine ventricular cardiomyocytes. Put plainly: Action potentials in murine ventricular cardiomyocytes. To be noted: RA608 1, 3, 10 μM; myristoylated AIP 2 μmol/L. The data set is classed as cell-based, mouse.

In the case of `COc1ccc(S(=O)(=O)N(CCO)c2ccccc2CN(C)C/C=C/c2ccc(Cl)cc2)cc1` [KN93], the “contraction amplitude after pause” value in the data set on human atrial trabeculae (KN93 5 μmol/L, compared with RA608) is reported as “comparable increase”. For the same compound, the “diastolic tension normalized to vehicle” value with human atrial trabeculae (KN93 (5 μM)) is given as “only a trend to decrease”. In the data set on human atrial trabeculae (RA608 1, 3, 10 μM, KN93 5 μM), the “relaxation time (time to 80% of relaxation)” value was “neither RA608 nor KN93 resulted in significant alterations”.

On to “autocamtide‐2‐related autoinhibitory peptide [AIP]”, for which the “SR Ca leak vs vehicle” value in data set [1] is “significantly reduced”. Also, the “AP duration (APD50, APD80) vs vehicle” value in data set [2] is “no significant effect”. Also, in data set [3], the “AP duration (APD50)” value is on record as “no significant effect”.
